# High-throughput results from PubChem BioAssay.
# Cardio protect = protects H9c2 cardiomyocytes from peroxide injury | protection from H2O2 cell death, % at 20 µM | hit rate 0.63% among 360,000 | H2O2 injury protection, ATPLite, 2 h;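 active means compounds giving at least 50% protection of heart cells from peroxide-induced death in the single-dose screen, raw or plate-pattern-corrected value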;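 further: 0% = DMSO wells with peroxide and 100% = DMSO wells without peroxide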
# Granule exo inh = blocks lytic granule exocytosis. TALL-104 LAMP-1 surface exposure, flow cytometry; cells stimulated with thapsigargin and PMA. inhibition, % at 10 µM. hit rate 0.66% among 360,000. AID 651702;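 active means inhibition above about 55%, limit read from the data; inconclusive means no clear call, values can overlap the other calls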
# HNF4A DNA FP = change in binding of human HNF4 alpha to DNA | hit rate 0.3% among 360,000 | P41235 | HNF4a-FITC DNA binding, fluorescence polarization, 1 h | activity change, % at 10 µM; in the data active means activity change above about 30%, passing the limit was not always enough
# SENP1 FRET inh = SENP1 (human) catalytic domain inhibition | Q9P0U3 | recombinant SENP1 catalytic domain, CyPet-SUMO1-YPet FRET cleavage | inhibition, % at 10 µM | hit rate 0.21% among 360,000;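 active means inhibition at least 30% at 10 µM, raw YFP signal under a set limit, fluorescence ratio 0.5 to 1.5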;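 further: 0% = enzyme with DMSO and 100% = no enzyme wells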
# Target sequence (Q9P0U3 419-644 limits assumed): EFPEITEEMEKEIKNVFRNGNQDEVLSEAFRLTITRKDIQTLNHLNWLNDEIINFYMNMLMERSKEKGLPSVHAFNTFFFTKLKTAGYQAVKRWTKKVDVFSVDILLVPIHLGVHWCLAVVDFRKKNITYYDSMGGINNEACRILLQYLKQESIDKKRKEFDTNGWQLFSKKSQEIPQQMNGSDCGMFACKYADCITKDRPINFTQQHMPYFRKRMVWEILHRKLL
#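 Assay system: hSENP1 catalytic domain, recombinant. Amount: SENP1 enzyme, 20 pM final. Schedule: 50 min reaction, RT, dark. Technique: FRET, CFP and YFP emission. Control set: no-enzyme wells low, DMSO-plus-enzyme wells high control.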
# Myeloid diff MLP = compounds promoting myeloid differentiation; calls only at 10 µM; AID 624256; ER-HoxA9 myeloid progenitors, lysozyme-GFP differentiation, flow cytometry; hit rate 1% among 360,000;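 active means normalized GFP-positive differentiation at or above the plate's own cutoff, the solvent-only control mean plus 3 SD; inconclusive means no clear call, values can overlap the other calls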;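 further: cells exposed to compound for four days before flow analysis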
# DSG3 Ab inh = human desmoglein-3 autoantibody binding inhibition. hit rate 0.48% among 310,000. binding (percent of control), % at 10 µM. DSG3-coupled beads, scFv-anti-DSG3-GFP binding, flow cytometry; hits give low values;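 active means binding more than 3 SD below its plate's average and above zero; inconclusive means below that plate limit but binding exactly zero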;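 further: hits lower antibody fragment binding to DSG3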
# An asterisk follows results filed as active; i = inactive; ? = inconclusive; . = no result given; + = active, no number. Rows were chosen to be rich in hits. Some 3% of all compounds tested hit in one or more screens of this group.
SMILES,Cardio protect,Granule exo inh,HNF4A DNA FP,SENP1 FRET inh,Myeloid diff MLP,DSG3 Ab inh
Cc1ccc(C(=O)N/C(=C\c2ccc(-c3ccc(Cl)cc3)o2)C(=O)NCCCN(C)C)cc1,-9.9,35.9,2.8,-2.5,+,.
CCOc1cccc(Nc2cc3n(c(=O)n2)CCc2cc(OC)c(OC)cc2-3)c1,60.4*,-1.6,4.0,-38.5,i,103.3
COc1ccc(/C=C2\SC(=O)N(CCNC(=O)C3CCN(S(=O)(=O)c4cccs4)CC3)C2=O)cc1,-16.6,1.3,31.0*,1.1,i,103.6
CCOc1ccc(N(CC(=O)Nc2ccccc2OCC)S(=O)(=O)c2c(C)noc2C)cc1,0.8,2.8,3.0,3.0,?,.
O=C1C(SCCO)=C(SCCO)C(=O)c2ccccc21,-46.0,97.2*,4.0,4.4,i,92.3
CCCn1c(=N)n(CC(=O)c2ccc([N+](=O)[O-])cc2)c2ccccc21,-33.7,1.2,-2.2,-8.7,i,85.8
O=C(O)CCN1C(=O)/C(=C\c2ccc(-c3nc4ccccc4s3)o2)SC1=S,8.6,43.4,45.4*,-20.1,i,96.4
Cc1ccc(NC(=O)Cc2ccc([N+](=O)[O-])cc2)c(Br)c1,-3.7,1.6,-0.6,1.0,i,6.2*
Cc1ccc(-c2n[nH]c(=O)c3ccccc23)cc1N,67.6*,-0.6,-5.0,0.2,i,.
O=S(=O)(c1ccc(Cl)cc1)c1cc(O)ccc1O,56.5*,1.8,-3.8,2.2,i,88.7
CCN1C(=O)/C(=C/c2cn(-c3ccccc3)nc2-c2cccnc2)SC1=S,-5.5,3.6,40.4*,26.8,i,133.0
Nc1ccc(-c2n[nH]c(=O)c3ccccc23)cc1N,79.5*,-4.3,7.6,4.0,.,94.3
CN(C)C(=O)c1cccc(-c2cnc3c(NC=O)cc(-c4ccccc4N(C)C)cn23)c1,8.0,-7.8,-99.8,-29.9,+,.
COc1cc(NC(=O)CSc2ccc(-c3ccccn3)nn2)cc(OC)c1,69.5*,2.5,2.6,-0.9,i,.
O=C(O)CN1C(=O)/C(=C/C=C/c2ccccc2)SC1=S,-5.0,-4.4,1.6,0.7,i,105.8
CC(Sc1nnc(-c2ccncc2)n1C)C(=O)NCC1CCCO1 (centres undefined),3.1,10.1,1.3,3.3,i,111.2
O=C(NNc1c2ccccc2nc2ccccc12)c1cccc(O)c1,51.2*,0.4,7.2,-143.2,i,.
CN(CC(=O)Nc1ccccc1Br)C(=O)CNC(=O)c1ccc(Oc2ccccc2)cc1,-10.2,-2.1,4.0,-0.2,+,.
C=C1CC[C@@H]2[C@](C)(CO)[C@H](O)CC[C@@]2(C)[C@@H]1C/C=C1/C(=O)OCC1O (some centres undefined),15.7,5.9,-1.7,1.7,i,.
CCOc1ccc(C(=O)NC(C(=O)NCC(c2cccs2)N(C)C)C(C)C)cc1 (centres undefined),-4.0,-1.8,-3.1,-0.1,i,99.8
Cc1ccc(NN2C(=O)C=C(c3ccccc3)C2=O)cc1,-6.4,67.2*,0.0,-1.0,i,.
O=S(=O)(Nc1ccccn1)c1cc(Cl)ccc1Cl,1.6,-10.8,-0.1,0.5,i,96.3
COc1ccccc1/C=N\NC(=O)c1ccc(COc2ccc(C)c(C)c2)o1,1.5,-14.2,4.5,2.9,+,104.7
Cc1cc(C)c(C)c(S(=O)(=O)N2CCC(C(=O)Nc3ccccc3N3CCOCC3)CC2)c1C,2.4,-5.4,-2.1,0.3,i,1.0*
CCN(C[C@H]1N[C@@](CC)(C(=O)OC)[C@H]2C(=O)N(Cc3ccccc3)C(=O)[C@@H]12)S(=O)(=O)c1ccc(F)cc1,58.9*,-1.1,-3.1,2.2,i,90.4
SMILES,Cardio protect,Granule exo inh,HNF4A DNA FP,SENP1 FRET inh,Myeloid diff MLP,DSG3 Ab inh
NC(=O)c1nsc(C(=O)N(CC(=O)NC2CCCCC2)Cc2ccc(F)cc2)c1N,0.5,-5.0,1.4,-1.2,i,101.6
COc1ccc(-c2cc(-c3nnc(COC(=O)C4CC4)o3)c3ccccc3n2)cc1OC,80.5*,13.8,3.0,-34.0,i,.
Cc1c(CC(=O)N2C[C@H]3C[C@@H](C2)c2cccc(=O)n2C3)c(=O)oc2cc3occ(C(C)(C)C)c3cc12,2.4,15.3,-1.1,3.1,i,102.2
CC(=O)Nc1ccc(NC(=O)CSc2ccc(-c3ccc4c(c3)OCO4)nn2)cc1,2.3,6.5,-0.9,-0.3,i,60.2*
CCOC(=O)C1=C(C)N(CCCC(=O)O)C(=O)NC1c1ccc([N+](=O)[O-])cc1 (centres undefined),0.6,2.5,3.1,0.5,i,106.4
CCC(C)[C@H](NC(=O)NC1CCCc2ccccc21)C(=O)O (some centres undefined),-2.6,0.1,1.3,4.3,+,99.3
CCOc1ccc2[nH]c(=O)c(CN(Cc3ccco3)C(CC)c3nnnn3Cc3ccccc3)cc2c1 (centres undefined),85.5*,3.2,-0.3,-18.6,i,104.4
CC12CN3CC(C)(CN(C1)C3c1ccc3c(c1)OCO3)C2O (centres undefined),0.1,-4.3,-1.4,1.7,i,86.8
COc1ccc(CC(=O)Nc2cccc(-c3nnc(-c4cccc(C)c4)o3)c2)cc1OC,-11.9,21.9,1.1,0.3,i,108.7
CC(C)Oc1cccc(C(=O)Nc2nnc([C@H]3C[C@H](O)[C@@H](CO)O3)s2)c1,0.1,-4.5,4.7,8.7,i,.
CCCCNC(=O)C1CCN(S(=O)(=O)N2CCOCC2)CC1,10.0,-3.1,-0.4,2.4,i,102.2
CC(=O)c1cccc(CN2CCN(C(C)C)C(CCO)C2)c1 (centres undefined),2.5,-3.4,0.5,2.6,i,108.8
O=C(COC(=O)CNC(=O)c1cccs1)Nc1ccc(C(F)(F)F)cc1[N+](=O)[O-],0.2,-6.0,0.9,0.3,i,98.7
COCc1ccc(-c2c(-c3ccsc3)sc3ccccc23)cc1,-3.9,9.0,-2.4,0.3,i,100.5
COC(=O)[C@]1(C)N[C@H](CN(C)C(=O)Nc2ccc(OC)cc2)[C@@H]2C(=O)N(C)C(=O)[C@@H]21,3.2,-1.7,-4.3,-0.2,i,79.8*
CCC(=O)N1CCc2cc(Br)cc(S(=O)(=O)NCC3CCCO3)c21 (centres undefined),-0.8,-1.1,0.8,-1.3,i,101.8
COCCNC(=O)Nc1ccc2nc(-c3cccs3)c(-c3cccs3)nc2c1,9.9,49.1,13.4,-20.5,i,86.1
CC(/C=C(\NC(=O)c1ccccc1)C(=O)N=Nc1c(O)[nH]c2ccc(C)cc12)=C\c1ccccc1,61.5*,-0.7,0.3,3.2,i,87.3
COC(=O)[C@]1(C)N[C@H](CN(C)C(=O)Nc2ccc(F)cc2)[C@@H]2C(=O)N(C)C(=O)[C@@H]21,-2.9,-2.1,1.5,0.4,i,97.9
